This note sets out measurements from ChEMBL document CHEMBL5335820, “Novel quinolinepiperazinyl-aryltetrazoles targeting the blood stage of Plasmodium falciparum” (RSC Med Chem, 2024).

Each structure is given as a SMILES string. Calls of active or inactive are those of the source. The calls are words filed in the database; no cut-off is given here.

What all share (assay type): functional, organism-based
Test [1] deals with Plasmodium falciparum. The test is described as follows: Antiplasmodial activity against chloroquine resistant schizont stage Plasmodium falciparum INDO infected in human erythrocytes assessed as decrease in parasitemia at 4.30 uM incubated for 4 hrs by time-kill kinetics based FACS analysis. The conditions noted are these: Erythrocyte, dose 4.3 µM. The procedure, abridged: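 PfINDO early schizonts (32–36 h post-invasion) and late schizonts (42–45 h post-invasion) were exposed to 5.62 or 4.30 μM for up to 16 h, washed at 4 h intervals, then cultured drug-free to a total of 96 h. Parasitemia was counted by FACS on 10^5 cells at the end of the second cycle; schizont rupture was checked microscopically.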
A general note: A flow cytometer gives signals particle by particle.

Test [2] relates to Plasmodium falciparum. In words: Antagonistic antiplasmodial activity against multidrug-resistant Plasmodium falciparum Cam3.1R539T infected in human erythrocytes at 8 times IC50 concentration incubated for 72 hrs in presence of mefloquine by SYBR green I staining based fluorescence assay. Particulars: Erythrocyte. The method in brief: (§1)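 P. falciparum Cam3.1R539T in O+ human erythrocytes, 1% parasitemia, 2% haematocrit. 8× IC50 stocks of test compound and standard drug were mixed at molar ratios 4:1, 3:2, 2:3 and 1:4, then serially diluted two-fold. Plates were incubated 72 h at 37 °C and read by SYBR Green I lysis. Controls were 0.4% DMSO (100% growth) and 4 μM chloroquine (0% growth). ΣFIC = FICA + FICB; <1 synergistic, 1.0–2.0 additive, >2.0 antagonistic.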

For test [3], the system named is Plasmodium falciparum. The test is described as follows: Synergistic antiplasmodial activity against multidrug-resistant Plasmodium falciparum Cam3.1R539T infected in human erythrocytes at 8 times IC50 concentration incubated for 72 hrs in presence of mefloquine by SYBR green I staining based fluorescence assay. Particulars: Erythrocyte. The procedure, abridged:
as §1

In test [4] the test system is Plasmodium falciparum. In words: Synergistic antiplasmodial activity against multidrug-resistant Plasmodium falciparum Cam3.1R539T infected in human erythrocytes at 8 times IC50 concentration incubated for 72 hrs in presence of pyrimethamine by SYBR green I staining based fluorescence assay. The conditions noted are these: Erythrocyte. The procedure, abridged: as §1

Consider `O=C(Cn1nnc(-c2cccc([N+](=O)[O-])c2)n1)N1CCN(c2ccnc3cc(Cl)ccc23)CC1`, for which the result in test [1] and in test [2] was Active.

For `Clc1ccc2c(N3CCN(CCCn4nnc(-c5ccc(Br)cc5)n4)CC3)ccnc2c1`, the outcome in test [3] and in test [4] was Active.
